# Measured values: ChEMBL document CHEMBL1148136, “Induction of quinone reductase by withanolides” (J Nat Prod, 2002)
# Legend:
# [1] = Chemoprevention index, ratio of IC50 for mouse Hepa-1c1c7 cells to drug level required to double specific quinone reductase activity in mouse Hepa-1c1c7 cells; format: functional
# In short: (§1)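 Hepa 1c1c7 cells seeded at 4000 cells/mL, grown 24 h at 37 °C under CO2, then medium changed. Compounds added in 10% DMSO, serially diluted over 0.15-20 µg/mL, and incubated a further 48 h. QR measured as NADPH-dependent, menadiol-mediated MTT reduction to formazan. Protein by crystal violet at 595 nm in duplicate plates. Specific activity expressed relative to solvent control. CD = concentration giving 2-fold activity, CQ = 4-fold. CI = IC50/CD or IC50/CQ.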
# [2] = Chemoprevention index, ratio of IC50 for mouse Hepa-1c1c7 cells to drug level required to induce 4-fold increase in quinone reductase activity in mouse Hepa-1c1c7 cells; format: functional; in short: as §1
# [3] = Growth inhibition of mouse Hepa-1c1c7 cells by crystal violet staining; format: cell-based; settings: for IC50: Mus musculus, Hepa-1c1c7; for Activity: mouse, hepa-1c1c7
# In short: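 Hepa 1c1c7 cells seeded at 4000 cells/mL and grown 24 h at 37 °C, then medium changed. Compounds added in 10% DMSO, serially diluted over 0.15-20 µg/mL, and exposed 48 h. Viability read by crystal violet staining at 595 nm. IC50 taken as the half-maximal inhibitory concentration of cell viability.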
SMILES,Ratio [1],Ratio [2],IC50 [3],Activity [3]
CC(=O)O[C@H]1C=CC(=O)[C@]2(C)[C@H]3CC[C@]45C(O)O[C@@](C)([C@H]6C[C@H](C)[C@@H](C)C(=O)O6)[C@H]4CC[C@H]5[C@@H]3C[C@H]3O[C@]132 (stereo partly specified),>1.4,>1.4,0.39 µM,
CC1=C(C)C(=O)O[C@@H]([C@@H](C)[C@H]2CC[C@H]3[C@@H]4[C@@H]5O[C@@H]5[C@@]5(O)CC=CC(=O)[C@]5(C)[C@H]4C[C@H](O)[C@]23C)C1 [WITHAFEROXOLIDE],>2.9,,> 42.5 µM,
CC(=O)O[C@H]1C=CC(=O)[C@]2(C)[C@H]3CC[C@]45C(=O)O[C@@](C)([C@H]6CC(C)=C(C)C(=O)O6)[C@H]4CC[C@H]5[C@@H]3C[C@H]3O[C@]132,>2,>2,0.57 µM,
C[C@@H](c1cc(O)c2c(c1)CC[C@H]1[C@H]2C[C@@H]2O[C@@]23CC=CC(=O)[C@]13C)[C@@H]1C[C@@H]2O[C@@H]2[C@H](O)O1 [SALPICHROLIDE G],>3.7,,> 42.9 µM,
CO[C@@H]1O[C@@](C)([C@H]2CC(C)=C(C)C(=O)O2)[C@H]2CC[C@H]3[C@@H]4CC=C5[C@@H](O)C=CC(=O)[C@]5(C)[C@H]4CC[C@]123 [WITHAPHYSALIN H],10,,5.21 µM,
CC1=C(C)[C@]2(OC1=O)C(=O)C(C)=C1CC[C@H]3[C@@H]4C[C@H]5O[C@]56CC=CC(=O)[C@]6(C)[C@H]4C[C@@]2(O)[C@]13C [JABOROSALACTONE 1],28.9,6.3,8.08 µM,
CC1=C(CO)C(=O)O[C@@H]([C@@H](C)[C@H]2CC[C@H]3[C@@H]4C[C@@H](O)C5=CC=CC(=O)[C@]5(C)[C@H]4CC[C@]23C)C1 [JABOROSALACTONE B],11.1,26.9,38.5 µM,
CC1=C(C)C(=O)O[C@@H]([C@]2(C)OC(O)[C@]34CC[C@H]5[C@@H](C[C@H]6O[C@]67[C@@H](O)C=CC(=O)[C@]57C)[C@@H]3CC[C@H]24)C1 (stereo partly specified) [WITHAPHYSALIN F],,,4.15 µM,
CC(=O)O[C@@H]1O[C@@](C)([C@H]2CC(C)=C(C)C(=O)O2)[C@H]2CC[C@H]3[C@@H]4CC=C5[C@@H](OC(C)=O)C=CC(=O)[C@]5(C)[C@H]4CC[C@]123,,,5.1 µM,
C[C@H]1C[C@H]([C@](C)(O)[C@H]2[C@@H](O)C[C@H]3[C@@H]4C[C@H]5O[C@]56[C@@H](O)C=CC(=O)[C@]6(C)[C@H]4CC[C@]23C)OC(=O)[C@@H]1C [WITHAPHYSACARPIN],11.1,2.5,4.8 µM,
CC(=O)C1=CC[C@H]2[C@@H]3[C@@H]4O[C@@H]4[C@@]4(O)CC=CC(=O)[C@]4(C)[C@H]3CC[C@]12C,>1.7,,> 58.4 µM,
CC1=C(C)C(=O)O[C@@H]([C@@H](C)[C@@]2(O)CC[C@H]3[C@@H]4C[C@H]5O[C@]56CC=CC(=O)[C@]6(CO)[C@H]4CC[C@@]32C)C1 [JABOROSALACTONE L],,,,Not Active
C[C@@H](c1ccc2c(c1)CC[C@H]1[C@H]2C[C@@H]2O[C@@]23CC=CC(=O)[C@]13C)[C@@H]1C[C@@H]2O[C@@H]2[C@H](O)O1 [SALPICHROLIDE A],>4,,> 42.9 µM,
CC1=C(C)[C@H]([C@H]2O[C@@]3(O)C[C@H]4[C@@H](C[C@H]5O[C@]56CC=CC(=O)[C@]46C)[C@@H]4CC[C@@](O)([C@@H]2C)[C@]43C)OC1=O [TRECHONOLIDE A],28.7,6.1,7.74 µM,
C[C@H]1C[C@H]([C@](C)(O)[C@H]2CC[C@H]3[C@@H]4C[C@H]5O[C@]56[C@@H](O)C=CC(=O)[C@]6(C)[C@H]4CC[C@]23C)OC(=O)[C@@H]1C,7.8,1.4,5.5 µM,
CC1=C(C)C(=O)O[C@@H]([C@](C)(O)[C@H]2CC[C@H]3[C@@H]4[C@@H]5O[C@@H]5[C@@]5(O)CC=CC(=O)[C@]5(C)[C@H]4CC[C@]23C)C1 [WITHANOLIDE A],,,> 42.5 µM,
CC1=C(CO)C(=O)O[C@@H]([C@@H](C)[C@H]2CC[C@H]3[C@@H]4C[C@H]5O[C@]56CC=CC(=O)[C@]6(C)[C@H]4CC[C@]23C)C1 [JABOROSALACTONE A],6.3,2.7,1.83 µM,
CO[C@H]1O[C@@](C)([C@H]2CC(C)=C(C)C(=O)O2)[C@H]2CC[C@H]3[C@@H]4CC=C5[C@@H](O)C=CC(=O)[C@]5(C)[C@H]4CC[C@]123 [WITHAPHYSALIN I],5.1,,5.27 µM,

SMILES,Ratio [1],Ratio [2],IC50 [3],Activity [3]
CC(=O)O[C@@H]1[C@H]2[C@@H]3CC[C@H]([C@@](C)(O)[C@H]4CC(C)=C(C)C(=O)O4)[C@@]3(C)CC[C@@H]2[C@@]2(C)C(=O)C=C[C@H](OC(C)=O)[C@]23O[C@H]13,1.3,,0.33 µM,
CO[C@H]1O[C@@](C)([C@H]2CC(C)=C(C)C(=O)O2)[C@H]2CC[C@H]3[C@@H]4CC=C5C(=O)C=CC(=O)[C@]5(C)[C@H]4CC[C@]123 [WITHAPHYSALIN L],,,0.65 µM,
CC(=O)O[C@H]1C=CC(=O)[C@@]2(C)C1=C[C@H](OC(C)=O)[C@@H]1[C@@H]2CC[C@]2(C)[C@@H]([C@@](C)(O)[C@H]3CC(C)=C(C)C(=O)O3)CC[C@@H]12,>3,,0.81 µM,
CC1=C(C)C(=O)O[C@@H]([C@](C)(O)[C@H]2CC[C@H]3[C@@H]4C[C@H]5O[C@]56[C@@H](O)C=CC(=O)[C@]6(C)[C@H]4CC[C@]23CO)C1,7.2,3.5,1.93 µM,
CC1=C(C)C(=O)O[C@@H]([C@@H](C)[C@@]2(O)CC[C@H]3[C@@H]4C[C@H]5O[C@]56CCCC(=O)[C@]6(CO)[C@H]4CC[C@@]32C)C1 [JABOROSALACTONE O],>27.8,,> 42.3 µM,
CC1=C(C)C(=O)O[C@@H](/C(C)=C2\[C@H](O)C[C@H]3[C@@H]4[C@@H]5O[C@@H]5[C@@]5(O)CC=CC(=O)[C@]5(C)[C@H]4CC[C@]23C)C1 [EXODECONOLIDE B],>2.6,,> 42.7 µM,
CC1=C(C)C(=O)O[C@@H]([C@]2(C)OC(=O)[C@]34CC[C@H]5[C@@H](CC=C6[C@@H](O)C=CC(=O)[C@@]65C)[C@@H]3CC[C@H]24)C1 [WITHAPHYSALIN J],28.1,,11 µM,
CC1=C(C)C(=O)O[C@@H](/C(C)=C2\[C@@H](O)C[C@H]3[C@@H]4[C@@H]5O[C@@H]5[C@@]5(O)CC=CC(=O)[C@]5(C)[C@H]4CC[C@]23C)C1 [EXODECONOLIDE A],>2.7,,> 42.7 µM,
CC1=C(CO)C(=O)O[C@@H]([C@@H](C)[C@H]2CC[C@H]3[C@@H]4C[C@@H](O)[C@@]5(O)CC=CC(=O)[C@]5(C)[C@H]4CC[C@]23C)C1 [JABOROSALACTONE D],>1.7,,> 42.3 µM,
CC1=C(C)C(=O)O[C@@H]([C@]2(C)OC(O)[C@]34CC[C@H]5[C@@H](CC=C6[C@@H](O)C=CC(=O)[C@@]65C)[C@@H]3CC[C@H]24)C1 (stereo partly specified) [WITHAPHYSALIN G],19.3,,9.83 µM,
CC1=C(C)C(=O)O[C@@H]([C@@H](C)[C@@]2(O)CC[C@H]3[C@@H]4[C@@H]5O[C@@H]5[C@@]5(O)CC=CC(=O)[C@]5(C)[C@H]4CC[C@@]32C)C1 [WITHANONE],,,,Not Active
CC1=C(C)[C@]2(OC1=O)[C@H](O)[C@@H](C)[C@]1(O)CC[C@H]3[C@@H]4C[C@@H](O)[C@@]5(Cl)CC=CC(=O)[C@]5(C)[C@H]4C[C@@]2(O)[C@@]31C [JABOROSALACTONE 10],>5.2,,> 38 µM,
CC1=C(C)C(=O)O[C@@H]([C@](C)(O)[C@H]2CC[C@H]3[C@@H]4[C@@H](O)[C@H]5O[C@]56[C@@H](O)C=CC(=O)[C@]6(C)[C@H]4CC[C@]23C)C1,2.5,,1.27 µM,
CC1=C(C)C(=O)O[C@@H]([C@@H]2CO[C@@]3(O)C[C@H]4[C@@H](C[C@@H](O)[C@@]5(O)CC=CC(=O)[C@]45C)[C@@H]4CC[C@]2(O)[C@]43C)C1 [JABOROSALACTONE S],,,> 39.8 µM,
CO[C@]12CC=CC(=O)[C@]1(C)[C@H]1C[C@@]3(O)[C@@]4(C)[C@@H](CC[C@@]4(O)[C@H](C)[C@@H](O)[C@]34OC(=O)C(C)=C4C)[C@@H]1C[C@H]2O [JABOROSALACTONE 12],>4.2,,> 39 µM,
CO[C@@H]1O[C@@](C)([C@H]2CC(C)=C(C)C(=O)O2)[C@H]2CC[C@H]3[C@@H]4CC=C5C(=O)C=CC(=O)[C@]5(C)[C@H]4CC[C@]123 [WITHAPHYSALIN K],,,7.29 µM,
C[S+]([O-])CCCCN=C=S (stereo unspecified) [SULFORAPHANE],23.9,1.1,,
